Results on 35 molecules are retold here after ChEMBL document CHEMBL1154615, “Hydroxamates: relationships between structure and plasma stability” (J Med Chem, 2009).

Bounds are passed on as bounds.

In general, half-life refers to the time in which the quantity being followed falls by half.

Data set [1] can be described thus: (§1) Metabolic stability in Sprague-Dawley rat plasma at 10 uM by LC-MS/MS analysis. It counts as ADME, cell-free. Particulars: Sprague-Dawley. The essentials: (§2)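 Pooled mixed-gender Sprague Dawley lithium-heparin rat plasma, 80 µL per time point in duplicate. Plasma is pre-incubated 5 min at 37 °C, then 30 min with 2 mM PMSF (final) where applied. Compound is added to 10 µM final in 1% DMSO. Quantified by LC-MSMS (MRM or SIM) against an internal standard with a per-compound calibration curve. Result is reported as t1/2.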

Data set [2] can be described thus: Stability in potassium phosphate buffer at pH 7.4. The format is physicochemical.
The species named for data set [3] is Homo sapiens. The experiment in a line: Metabolic stability in human plasma by LC-MS/MS analysis.
Data set [4] in a line: Stability in phosphate buffer saline at pH 7.4. It counts as physicochemical.
Data set [5] relates to Plasma. The experiment in a line: (§3) Metabolic stability in Sprague-Dawley rat plasma at 10 uM by LC-MS/MS analysis in presence of esterase inhibitor PMSF. It counts as ADME, cell-free. Particulars: 10 µM. The essentials: as §2
A short description of data set [6]: Half life in rat at 100 mg/kg, po. It counts as ADME, organism-based. Set-up: dose 100 mg/kg, route oral. Particulars: in vivo.
Data set [7] can be described thus: Half life in po dosed rat. It counts as ADME, organism-based. Particulars: in vivo.
Data set [8] in a line: as §3. Particulars: Sprague-Dawley, with PMSF (esterase inhibitor). It counts as ADME, cell-free. The essentials: as §2
Data set [9] can be described thus: Half life in rat at 100 mg/kg, iv. The format is ADME, organism-based. Set-up: dose 100 mg/kg, route intravenous. Particulars: in vivo.
In data set [10] the test system is Plasma. Described as §1. It counts as ADME, cell-free. Particulars: 10 µM. The method, boiled down: as §2

Molecule `O=C(CCc1ccccc1)NO` showed a half-life at 10 µM in data set [1] of 1.5 h. Moreover, the Stability entry in [2] was “Stable”.

In the case of `O=C(/C=C/c1ccccc1)NO`, the half-life at 10 µM in [1] is 6.2 h. Moreover, the Stability entry in data set [2] is “Stable”.

Regarding `O=C(NO)C(Cc1ccccc1)C(=O)NCc1ccc(F)cc1` (centres undefined), the half-life in [3] and in data set [4] was over 24 h each time. Moreover, the t1/2 in [5] was 15 h. The molecule also had a half-life at 10 µM in [1] of 0.8 h. Further, the Stability entry in data set [2] is “Stable”.

Regarding `O=C(NO)/C(=C\c1ccccc1)C(=O)NCc1ccc(F)cc1`, the half-life in data set [3] and in data set [4] was over 24 h in each case. In addition, the half-life at 10 µM in [1] is 22 h. In data set [2], the Stability result is recorded as “Stable”.

`O=C(NCc1ccc(F)cc1)c1cc2ccccc2n(O)c1=O` registered a half-life at 10 µM in [1] of over 48 h. In [2], the Stability entry is listed as “Stable”.

The molecule `O=C(CC(=O)NCc1ccc(F)cc1)NO` showed a half-life at 10 µM in data set [1] of 10.5 h. Further, the Stability result in [2] is recorded as “Stable”.

As for `CC(C)Cc1ccc(C(=O)N(C)O)cc1`, in [6], the half-life was 0.3 h.

For the molecule `CC(C)Cc1ccc(CC(=O)N(C)O)cc1`, the half-life in [6] was under 0.3 h.

On to `O=C(NO)/C(=C/c1ccccc1)C(=O)NCc1ccc(F)cc1`, for which the half-life in [3] and in data set [4] was over 24 h each time. In addition, the half-life at 10 µM in data set [1] is 4.1 h. Also, the Stability result in data set [2] was “Stable”.

As for `CC(=O)N1CCC(C(=O)NO)(S(=O)(=O)c2ccc(Oc3ccc(Cl)cc3)cc2)CC1`, in data set [7], the half-life is 0.86 h.

In [1], `O=C(COc1ccccc1)NO` gave a half-life at 10 µM of 3 h. In addition, the Stability entry in [2] is listed as “Stable”.

`O=C(CCOc1ccccc1)NO`: the half-life at 10 µM in [1] is 1.4 h. In [2], the Stability entry was “Stable”.

`O=C(NO)C1(S(=O)(=O)c2ccc(Oc3ccc(Cl)cc3)cc2)CCN(C2CC2)CC1` had a half-life in data set [7] of 0.74 h.

Turning to `O=C(NO)C1(C(=O)NCc2ccc(F)cc2)CC1`, the half-life at 10 µM in data set [1] was 22.3 h. Further, in data set [2], the Stability entry is on record as “Stable”.

In turn, `O=C(Cc1ccc(F)cc1)NC(Cc1ccccc1)C(=O)NO` (centres undefined) gave a half-life at 10 µM in [1] of 1.3 h. For the same molecule, the Stability entry in [2] is listed as “Stable”.

In [1], `CC(Cc1ccccc1)(C(=O)NO)C(=O)NCc1ccc(F)cc1` (centres undefined) showed a half-life at 10 µM of 3 h. The Stability entry in data set [2] is “Stable”.

Take `CC(C(=O)NO)C(=O)NCc1ccc(F)cc1` (centres undefined): the half-life at 10 µM in data set [1] is 33 h. For the same molecule, in data set [2], the Stability entry is listed as “Stable”.

`CC(C)(C(=O)NO)C(=O)NCc1ccc(F)cc1`: the half-life at 10 µM in data set [1] is 19.9 h. For the same molecule, the Stability entry in [2] is reported as “Stable”.

Consider `O=C(NO)c1ccc(C#CC2CC2)cc1`, for which the half-life at 10 µM in [1] is 4 h. For the same molecule, in [2], the Stability entry is “Stable”.

In the case of `CN(O)C(=O)C(Cc1ccccc1)C(=O)NCc1ccc(F)cc1` (centres undefined), the half-life at 10 µM in [1] was 0.5 h. Moreover, in [2], the Stability result is “Stable”.

As for `CC(C)(C)OC(=O)N[C@H](Cc1ccccc1)C(=O)NO`, the half-life at 10 µM in data set [1] was under 1 h. In addition, in [2], the Stability entry is on record as “Stable”.

For the molecule `CCOC(=O)[C@H](CCc1ccccc1)N[C@@H](C)C(=O)N1CCC[C@H]1C(=O)O`, the half-life at 10 µM was over 24 h in [8] and 0.05 h in [1].

For the molecule `CC1(C)ON=C(C(Cc2ccccc2)C(=O)NCc2ccc(F)cc2)O1` (centres undefined), in data set [1], the half-life at 10 µM was 1 h. Also, the Stability entry in data set [2] is reported as “Stable”.

In data set [9], `CN(O)C(=O)/C=C/c1ccc2ccccc2c1` gave a half-life of 6 min.

`CC(C)Cc1ccc(C(C)C(=O)N(C)O)cc1` (centres undefined) registered a half-life in [6] of over 0.3 h.

In data set [6], `CC(C)Cc1ccc(CCC(=O)N(C)O)cc1` gave a half-life of under 0.3 h.

For `CC(C)Cc1ccc(/C=C/C(=O)N(C)O)cc1`, in data set [6], the half-life was under 0.3 h.

On to `CN1CCC(C(=O)NO)(S(=O)(=O)c2ccc(Oc3ccc(Cl)cc3)cc2)CC1`, for which, in data set [7], the half-life is 1.25 h.

As for `CCN1CCC(C(=O)NO)(S(=O)(=O)c2ccc(Oc3ccc(Cl)cc3)cc2)CC1`, the half-life in data set [7] is 1.19 h.

For the molecule `O=C(NO)C1(S(=O)(=O)c2ccc(Oc3ccc(Cl)cc3)cc2)CCNCC1`, the half-life in data set [7] is 1.8 h.

`O=C(NO)c1ccccc1` [BENZOHYDROXAMATE] came in with a half-life at 10 µM in [1] of over 24 h. Moreover, the Stability result in [2] is “Stable”.

Consider `CC(C)Cc1ccc(C(C)C(=O)NO)cc1` (centres undefined) [IBUPROXAM], for which, in data set [6], the half-life was 0.3 h.

With `O=C(Cc1ccccc1)NO` [PHENYLACETOHYDROXAMIC ACID], the half-life at 10 µM in [1] is over 24 h. The Stability result in data set [2] is given as “Stable”.

With `O=C(CCCc1ccccc1)NO` [PHENYLBUTYRYLHYDROXAMIC ACID], the t1/2 in [10] was 2 h. Moreover, the Stability result in [2] is “Stable”.

`O=C(CCCCCCC(=O)Nc1ccccc1)NO` [VORINOSTAT] had a half-life at 10 µM in data set [1] of 9.7 h.
